Assay results from ChEMBL document CHEMBL1155165, “SB-431542, a transforming growth factor beta inhibitor, impairs Trypanosoma cruzi infection in cardiomyocytes and parasite cycle completion” (2007).
Active and inactive are the calls of the source. The calls are words filed in the database; no cut-off is given here.

How the values were obtained:
Trypanosoma cruzi [1] = experiment: Antitrypanosomal activity against Trypanosoma cruzi Y in mouse cardiomyocytes assessed as reduction of intracellular amastigotes at 10 uM by Giemsa staining; type: functional, organism-based
Method in brief: (§1)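 Primary mouse embryo cardiomyocytes were seeded at 1 × 10^5 cells/well for 24 h at 37°C in 5% CO2. Cells were pretreated for 1 h with 10 μM inhibitor or vehicle, and treatment was kept throughout. They were infected with Y strain trypomastigotes at 10:1 parasite:host. At 24, 48, 72 and 96 h postinfection cells were Bouin-fixed and Giemsa-stained. Parasites per infected cell were counted over 400 cells on two coverslips. Mean ± SD of three experiments.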

Trypanosoma cruzi [2] = experiment: Antitrypanosomal activity against Trypanosoma cruzi Y in mouse cardiomyocytes assessed as number of intracellular parasites per infected cell at 10 uM after 24 hrs postinfection by Giemsa staining; type: functional; method in brief: as §1
Trypanosoma cruzi [3] = experiment: Antitrypanosomal activity against Trypanosoma cruzi Y in mouse cardiomyocytes assessed as number of intracellular parasites per infected cell at 10 uM after 48 hrs postinfection by Giemsa staining; type: functional; method in brief: as §1
Trypanosoma cruzi [4] = experiment: Antitrypanosomal activity against Trypanosoma cruzi Y in mouse cardiomyocytes assessed as number of intracellular parasites per infected cell at 10 uM after 72 hrs postinfection by Giemsa staining; type: functional; method in brief: as §1
Trypanosoma cruzi [5] = experiment: Antitrypanosomal activity against Trypanosoma cruzi Y in mouse cardiomyocytes assessed as number of intracellular parasites per infected cell at 10 uM after 96 hrs postinfection by Giemsa staining; type: functional; method in brief: as §1
Trypanosoma cruzi [6] = experiment: Antitrypanosomal activity against Trypanosoma cruzi Y in mouse cardiomyocytes assessed as inhibition of trypomastigote release at 10 uM after 96 hrs; type: functional, organism-based
Method in brief: (§2)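 Cardiomyocytes were infected with Y strain trypomastigotes (10:1 parasite:host) and kept with or without 10 μM inhibitor throughout. Parasites released at 96 h postinfection were counted and reported as 10^4. Trypomastigotes were scored separately from nontrypomastigote forms (amastigotes plus epimastigote-like forms).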

Trypanosoma cruzi [7] = experiment: Antitrypanosomal activity against Trypanosoma cruzi Y in mouse cardiomyocytes assessed as number of trypomastigote release at 10 uM after 96 hrs; type: functional; method in brief: as §2
Trypanosoma cruzi [8] = experiment: Antitrypanosomal activity against Trypanosoma cruzi Y in mouse cardiomyocytes assessed as number of nontrypomastigote release at 10 uM after 96 hrs; type: functional; method in brief: as §2
Trypanosoma cruzi [9] = experiment: Antitrypanosomal activity against Trypanosoma cruzi Y in mouse cardiomyocytes assessed as induction of parasite apoptosis at 10 uM after 72 hrs postinfection by TUNEL method; type: functional
Method in brief: (§3)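 Y strain-infected cardiomyocytes were kept with or without 10 μM inhibitor, grown on coverslips. They were fixed in 4% paraformaldehyde for 20 min at 4°C and permeabilized with 0.1% Triton X-100 in 0.1% sodium citrate for 2 min at 4°C. TUNEL labelling ran 60 min at 37°C, followed by DAPI counterstain. The percentage of TUNEL-positive parasites was scored at 72 and 96 h postinfection by epifluorescence.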

Trypanosoma cruzi [10] = experiment: Antitrypanosomal activity against Trypanosoma cruzi Y in mouse cardiomyocytes assessed as induction of parasite apoptosis at 10 uM after 96 hrs postinfection by TUNEL method; type: functional; method in brief: as §3
C32 = experiment: Inhibition of TGFbeta signaling in mink C32 cells at 10 uM by luciferase based assay; type: functional, cell-based; details: Neovison vison
Method in brief: (§4)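 C32 cells are Mv1Lu mink lung cells stably carrying a PAI promoter-luciferase reporter. Cells were plated at 1 × 10^5/well in 5% FCS and switched to 0.1% FCS after 3 h. They were stimulated with TGF-β1 2 ng/ml or live Y strain trypomastigotes, 1 × 10^6 to 4 × 10^6 parasites, with or without 10 μM inhibitor. Luciferase (RLU) was read after 20 h. Mean ± SD of three experiments.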

Trypanosoma cruzi [11] = experiment: Inhibition of Trypanosoma cruzi Y infection-induced TGFbeta signaling in mink C32 cells at 10 uM by luciferase based assay; type: functional, organism-based; method in brief: as §4
Trypanosoma cruzi [12] = experiment: Inhibition of invasion of Trypanosoma cruzi Y in mouse embryo cardiomyocytes assessed as pathogen infection at 10 uM for 1 hr measured at 4 hrs postinfection; type: functional, organism-based
Method in brief: (§5)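 Mouse embryo cardiomyocytes were pretreated for 1 h with 10 μM inhibitor or left untreated. They were infected with Dm28c or Y strain trypomastigotes at 10:1 parasite:host. Cells were fixed at 4 h postinfection and Giemsa-stained. The percentage of infected cells was counted over 400 cells per slide on two coverslips. Control and treated cells were compared by t test.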

Cardiomyocyte = experiment: Inhibition of TGF-beta-1-induced Smad2 phosphorylation in mouse embryo cardiomyocytes at 10 uM by immunoblot; type: functional, cell-based
Method in brief: (§6)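 Mouse embryo cardiomyocytes were pretreated for 1 h with or without 10 μM inhibitor. They were then given 2 ng/ml TGF-β1 or T. cruzi Dm28c for 1 h. Cells were lysed in RIPA buffer, pH 8.0, and 20 μg lysate was run on 12% SDS-PAGE. Blots were probed for phospho-Smad2, with α-tubulin as loading control.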

Trypanosoma cruzi [13] = experiment: Inhibition of Trypanosoma cruzi Dm28C infection-induced Smad2 phosphorylation in mouse embryo cardiomyocytes at 10 uM by immunoblot; type: functional, organism-based; method in brief: as §6
Trypanosoma cruzi [14] = experiment: Inhibition of invasion of Trypanosoma cruzi Dm28C in mouse embryo cardiomyocytes assessed as pathogen infection at 10 uM for 1 hr measured at 4 hrs postinfection; type: functional, organism-based; method in brief: as §5

NC(=O)c1ccc(-c2nc(-c3ccccn3)c(-c3ccc4c(c3)OCO4)[nH]2)cc1 [SB-431542]
Activity (Trypanosoma cruzi [1]): Active
Activity (Trypanosoma cruzi [2]): 1.4
Activity (Trypanosoma cruzi [3]): 4.4
Activity (Trypanosoma cruzi [4]): 38
Activity (Trypanosoma cruzi [5]): 58
Activity (Trypanosoma cruzi [6]): Active
Activity (Trypanosoma cruzi [7]): 19
Activity (Trypanosoma cruzi [8]): 53
Activity (Trypanosoma cruzi [9]): 47.9%
Activity (Trypanosoma cruzi [10]): 26.5%
Activity (C32): Active
Activity (Trypanosoma cruzi [11]): Active
Activity (Trypanosoma cruzi [12]): Active
Activity (Cardiomyocyte): Active
Activity (Trypanosoma cruzi [13]): Active
Activity (Trypanosoma cruzi [14]): Active
